Assay results taken from ChEMBL document CHEMBL1152251, “Preparation of (4,4-difluoro-1,2,3,4-tetrahydro-5H-1-benzazepin-5-ylidene)acetamide derivatives as novel arginine vasopressin V(2) receptor agonists” (Bioorg Med Chem, 2008).
Active and inactive are the calls of the source. No cut-off for these calls is given here.

Assays:
[1] = molecular target: T1, Vasopressin V2 receptor (Homo sapiens, UniProt P30518); test: Displacement of [3H]vasopressin from human vasopressin V2 receptor expressed in CHO cells by microplate scintillation counting; type: cell-based
[2] = molecular target: T1, Vasopressin V2 receptor; test: Agonist activity at human vasopressin V2 receptor expressed in CHO cells assessed as cAMP accumulation by HTRF assay; type: functional, cell-based
Outline: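 Cells kept in α-MEM with 10% FBS, penicillin/streptomycin and 0.1% amethopterin at 37 °C, 5% CO₂, grown to subconfluence, then serum-starved 24 h. Medium changed to α-MEM with 1 mmol/L IBMX and 0.1% BSA, compound added for 10 min at 37 °C. Lysis in PBS/0.2% Triton X-100, cAMP read by HTRF. Triplicate.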

[3] = molecular target: T1, Vasopressin V2 receptor; test: Intrinsic activity at human vasopressin V2 receptor expressed in CHO cells assessed as cAMP accumulation by HTRF assay relative to arginine vasopressin; type: functional, cell-based
[4] = molecular target: Vasopressin V2 receptor (Rattus norvegicus, UniProt Q00788); test: Displacement of [3H]vasopressin from rat vasopressin V2 receptor expressed in CHO cells by microplate scintillation counting; type: cell-based
Vasopressin V2 receptor (Rattus norvegicus, UniProt Q00788), sequence (Q00788 whole entry): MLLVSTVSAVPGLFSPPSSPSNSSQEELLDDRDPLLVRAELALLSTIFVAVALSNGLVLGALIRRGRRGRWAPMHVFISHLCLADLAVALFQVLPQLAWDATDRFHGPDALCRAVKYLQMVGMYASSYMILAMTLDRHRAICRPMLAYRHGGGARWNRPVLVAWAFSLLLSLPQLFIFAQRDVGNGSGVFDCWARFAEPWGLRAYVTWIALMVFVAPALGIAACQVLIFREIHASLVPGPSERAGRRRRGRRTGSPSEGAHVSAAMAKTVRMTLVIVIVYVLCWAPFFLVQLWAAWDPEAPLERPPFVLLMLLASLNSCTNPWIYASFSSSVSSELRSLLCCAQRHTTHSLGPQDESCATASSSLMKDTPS

T1 sequence (P30518 whole entry): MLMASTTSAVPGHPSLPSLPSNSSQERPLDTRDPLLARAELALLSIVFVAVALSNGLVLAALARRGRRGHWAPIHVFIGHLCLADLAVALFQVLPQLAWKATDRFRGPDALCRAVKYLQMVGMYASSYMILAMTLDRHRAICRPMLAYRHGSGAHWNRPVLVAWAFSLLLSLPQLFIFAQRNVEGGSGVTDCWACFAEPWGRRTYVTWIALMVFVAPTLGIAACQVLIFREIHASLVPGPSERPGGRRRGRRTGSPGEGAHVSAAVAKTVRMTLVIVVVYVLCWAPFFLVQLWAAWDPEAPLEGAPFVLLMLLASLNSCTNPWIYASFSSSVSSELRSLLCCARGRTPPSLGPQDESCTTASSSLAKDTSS

Row | SMILES | Ki [1] | EC50 [2] | Activity [3] | Ki [4] | Activity [2]
1 | CN1CCN(c2ccc(C(=O)N3CCC(F)(F)/C(=C\C(=O)NCc4ccccn4)c4ccccc43)c(Cl)c2)CC1 | 170 nM | > 10000 nM | 35.5% |  | 
2 | CCc1ccn(-c2ccc(C(=O)N3CCC(F)(F)/C(=C\C(=O)NCc4ccccn4)c4ccccc43)c(Cl)c2)n1 | 21 nM | > 10000 nM | 86.8% |  | 
3 | O=C(/C=C1/c2ccccc2N(C(=O)c2ccc(NC(=O)c3ccccc3-c3ccccc3)cc2)CCC1(F)F)NCc1ccccn1 |  |  |  | 0.4 nM | inactive
4 | CC(C)c1ccn(-c2ccc(C(=O)N3CCC(F)(F)/C(=C\C(=O)NCc4ccccn4)c4ccccc43)c(Cl)c2)n1 | 18 nM | > 10000 nM | 4.9% |  | 
5 | Cc1ccn(-c2ccc(C(=O)N3CCC(F)(F)/C(=C\C(=O)NCc4ccccn4)c4ccccc43)c(Cl)c2)n1 |  |  |  | 19 nM | 
